Data as given in ChEMBL document CHEMBL1146240 (J Med Chem, 2007).
Active and inactive are the calls of the source. The calls are words filed in the database; no cut-off is given here.

What was measured:
HECPP [1] = assay: Activation of NF-kappaB in HECPP cells at 10 ug/mL; assay type: functional, cell-based; conditions: Mus musculus
In short: (§1)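 HECPP murine endothelial cells (2.5 × 10⁷) exposed to compound for 2 h. Nuclear extracts prepared, and 5 µg nuclear protein incubated with poly(dI/dC) on ice for 10 min. A ³²P-labeled κ-enhancer NF-κB consensus oligonucleotide was then added. Complexes were resolved on a 4% polyacrylamide gel in 0.25× TBE at 150 V for 2 h, then read by autoradiography (EMSA).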

Splenocyte [2] = assay: Induction of TNF secretion in mouse splenocytes at 10 ug/mL after 4 hrs; assay type: functional
In short: (§2)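 Primary male mouse splenocytes, RBC-lysed, plated at 3 × 10⁶ cells/well in Alpha-MEM with 10% FCS. Treated with compound for 4 h at 37 °C. Supernatant TNF measured by ELISA, each sample in duplicate, with triplicate wells per condition. Mean ± SEM reported.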

MC-38 (Mus musculus) [3] = assay: Induction of hemorrhagic necrosis in colon 38 tumor bearing C57B1/6 mouse at 25 mg/kg, ip after 24 hrs relative to control; conditions: route intraperitoneal
[4] = Cytotoxicity against HECPP cells assessed as reduction of cell viability at 300 ug/mL after 24 hrs by MTT assay; assay type: cell-based; conditions: mouse
In short: (§3)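 HECPP murine endothelial cells in M199 with 10% FCS, 37 °C, 5% CO₂. Seeded at 10⁵ cells/well, incubated overnight, then exposed to compound for 24 h. MTT added for 2 h and formazan dissolved in 0.04 N HCl/isopropanol. Absorbance read at 550 nm with 630 nm reference, expressed as percent of metabolically active cells.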

HECPP [5] = assay: Activation of NF-kappaB in HECPP cells at 30 ug/mL; assay type: functional, cell-based; conditions: Mus musculus; in short: as §1
Splenocyte [6] = assay: Induction of TNF secretion in mouse splenocytes at 30 ug/mL after 4 hrs; assay type: functional; in short: as §2
[7] = Induction of TNF production in murine splenocytes at 100 ug/mL
MC-38 (Mus musculus) [8] = assay: Induction of hemorrhagic necrosis in colon 38 tumor bearing C57B1/6 mouse at 190 mg/kg, ip after 24 hrs relative to control; conditions: route intraperitoneal
[9] = Cytotoxicity against HECPP cells assessed as reduction of cell viability at 600 ug/mL after 24 hrs by MTT assay; assay type: cell-based; conditions: mouse; in short: as §3
HECPP [10] = assay: Activation of NF-kappaB in HECPP cells at 300 ug/mL; assay type: functional, cell-based; conditions: Mus musculus; in short: as §1
HECPP [11] = assay: Activation of NF-kappaB in HECPP cells at 1000 ug/mL; assay type: functional, cell-based; conditions: Mus musculus; in short: as §1
Splenocyte [12] = assay: Induction of TNF secretion in mouse splenocytes at 100 ug/mL after 4 hrs; assay type: functional; in short: as §2
MC-38 (Mus musculus) [13] = assay: Induction of hemorrhagic necrosis in colon 38 tumor bearing C57B1/6 mouse at 200 mg/kg, ip after 24 hrs relative to control; conditions: route intraperitoneal

Structure (SMILES): Cc1ccc2c(=O)c3cccc(CC(=O)O)c3oc2c1C [VADIMEZAN]
- Activity (HECPP [1]): Active
- Activity (Splenocyte [2]): 180 pg/mL
- Activity (MC-38 (Mus musculus) [3]): >95%

Structure (SMILES): Cc1ccc2c(=O)c3cccc(CC(=O)O)c3oc2c1N=[N+]=[N-]
- Activity [4]: 50%
- Activity (HECPP [5]): Active
- Activity (Splenocyte [6]): <50 pg/mL
- TNF production [7]: <50 pg/mL
- Activity (MC-38 (Mus musculus) [8]): >95%

Structure (SMILES): [N-]=[N+]=Nc1cccc2c(=O)c3cccc(CC(=O)O)c3oc12
- Activity [9]: 50%
- Activity (HECPP [10]): Active
- Activity (HECPP [11]): Active
- Activity (Splenocyte [12]): 110 pg/mL
- Activity (MC-38 (Mus musculus) [13]): >95%
